{"source": "ChEMBL document CHEMBL1799933", "about": "“Discovery of a selective allosteric M1 receptor modulator with suitable development properties based on a quinolizidinone carboxylic acid scaffold” (J Med Chem, 2011)", "key": {"[1]": {"biological_target": "T1, Muscarinic acetylcholine receptor M1 (Rattus norvegicus) (UniProt P08482)", "T1 sequence (whole entry)": "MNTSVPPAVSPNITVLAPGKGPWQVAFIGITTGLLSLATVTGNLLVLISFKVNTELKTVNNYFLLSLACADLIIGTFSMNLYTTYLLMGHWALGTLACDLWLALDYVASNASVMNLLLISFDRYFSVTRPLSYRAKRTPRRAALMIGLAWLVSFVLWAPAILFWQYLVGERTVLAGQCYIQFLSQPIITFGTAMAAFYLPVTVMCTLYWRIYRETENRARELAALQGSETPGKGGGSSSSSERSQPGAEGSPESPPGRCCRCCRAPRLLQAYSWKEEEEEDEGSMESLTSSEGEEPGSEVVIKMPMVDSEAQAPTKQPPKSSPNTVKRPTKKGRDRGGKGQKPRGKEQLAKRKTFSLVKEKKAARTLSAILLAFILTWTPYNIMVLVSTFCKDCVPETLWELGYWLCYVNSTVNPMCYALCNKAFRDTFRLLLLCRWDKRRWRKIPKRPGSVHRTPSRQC", "test": "Agonist activity at rat muscarinic M1 receptor expressed in CHOK1 cells assessed as potentiation of acetylcholine-induced calcium mobilization preincubated for 4 mins measured after 1 hr by FLIPR assay", "assay_type": "functional, cell-based", "conditions": "CHO-K1", "outline": "(§1)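 CHO-NFAT cells expressing the named muscarinic receptor (human M1–M4; rhesus, dog or rat M1 in CHO-K1) were plated at 25,000 cells/well and grown overnight at 37 °C, 6% CO2. Cells were loaded with 1 μM Fluo-4AM for 1 h, washed, and preincubated 4 min with serially diluted compound (final DMSO 0.67%). They were then stimulated 4 min with an EC20 of ACh, and Ca2+ flux was read by FLIPR384.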"}, "[2]": {"biological_target": "T2, Muscarinic acetylcholine receptor M1 (Homo sapiens) (UniProt P11229)", "T2 sequence (whole entry)": "T1 sequence (whole entry) with V5A, S254T, S309P, K320R, G337A, V413I", "test": "Agonist activity at human muscarinic M1 receptor expressed in CHONFAT cells assessed as enhancement of acetylcholine-induced calcium mobilization preincubated for 4 mins measured after 1 hr by FLIPR assay", "assay_type": "functional, cell-based", "outline": "as §1"}, "[3]": {"biological_target": "T3, Muscarinic acetylcholine receptor M2 (Homo sapiens) (UniProt P08172)", "T3 sequence (whole entry)": "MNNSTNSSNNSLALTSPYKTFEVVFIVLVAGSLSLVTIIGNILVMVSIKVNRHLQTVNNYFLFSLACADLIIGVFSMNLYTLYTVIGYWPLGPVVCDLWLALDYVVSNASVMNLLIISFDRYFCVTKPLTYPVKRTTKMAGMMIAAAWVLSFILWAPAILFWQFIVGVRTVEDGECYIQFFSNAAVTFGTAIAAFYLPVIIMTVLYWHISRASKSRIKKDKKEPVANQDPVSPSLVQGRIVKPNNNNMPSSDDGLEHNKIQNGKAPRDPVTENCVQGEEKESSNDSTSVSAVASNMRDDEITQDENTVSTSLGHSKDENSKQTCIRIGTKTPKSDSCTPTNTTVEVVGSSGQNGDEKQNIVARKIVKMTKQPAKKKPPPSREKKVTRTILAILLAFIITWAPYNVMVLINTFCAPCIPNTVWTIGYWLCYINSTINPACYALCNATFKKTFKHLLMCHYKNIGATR", "test": "Agonist activity at human muscarinic M2 receptor expressed in CHONFAT cells assessed as increase in acetylcholine-induced calcium mobilization at 10 uM preincubated for 4 mins measured after 1 hr by FLIPR assay", "assay_type": "functional, cell-based", "outline": "as §1"}, "[4]": {"test": "Half life in rhesus monkey", "assay_type": "ADME, organism-based, Macaca mulatta", "conditions": "in vivo"}}, "note": "Residue numbers refer to the chain shown, from its start. Activity calls are given as the source filed them. The calls are words filed in the database; no cut-off is given here.", "data": [{"smiles": "N#CC1(c2ccccn2)CCN(Cc2cc(C(=O)O)c(=O)n3ccccc23)CC1", "note": "[MSD-M1PAM]", "values": [{"measurement": "IP", "setting": "[1]", "value": 89, "unit": "nM"}, {"measurement": "IP", "setting": "[2]", "value": 135, "unit": "nM"}, {"measurement": "Activity", "setting": "[3]", "value": "inactive"}, {"measurement": "half-life", "setting": "[4]", "value": 3.6, "unit": "h"}]}]}
